# Data: ChEMBL document CHEMBL1124509, “Synthesis, cytotoxicity, and antiviral activity of certain 7-[(2-hydroxyethoxy)methyl]pyrrolo[2,3-d]pyrimidine nucleosides related to toyocamycin and sangivamycin” (J Med Chem, 1989)
# Tests used:
# [1] = Cytotoxicity against Monkey kidney cells(BSC-1 cells); assay type: cell-based; conditions: Cercopithecidae
# Human alphaherpesvirus 1 = test: Antiviral activity was determined against Herpes simplex virus type 1 by Plaque-reduction assay; assay type: functional, organism-based
# Outline: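 BSC-1 monolayers (MEM with Earle's salts, 10% FBS) infected with HSV-1 strain S-148, about 100 PFU per 0.2 mL; compound dissolved in overlay medium; plaques counted. IC50 by regression of percent inhibition on log concentration. Acyclovir or ganciclovir positive control, with sets rejected beyond 1.5 SD of control mean.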
# Human betaherpesvirus 5 = test: Antiviral activity against Human cytomegalovirus in a plaque-reduction assay; assay type: functional, organism-based
# Outline: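 HFF monolayers (MEM with Earle's salts, 10% FBS) infected with plaque-purified Towne strain HCMV, about 50 PFU per 0.2 mL inoculum; compound dissolved in overlay medium; plaques counted. IC50 from linear regression of percent inhibition against log concentration. Ganciclovir or acyclovir positive control run; sets rejected if control deviated >1.5 SD from its mean.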
# Homo sapiens = species on record: Homo sapiens; test: Cytotoxicity against Normal human diploid cells (human foreskin fibroblasts cells); conditions: Fibroblast
# [2] = Cytotoxicity against human neoplastic cell line (KB); assay type: cell-based
# Outline: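 KB cells (MEM with Hank's salts, 5% FBS) exposed to compound; incorporation of radioactive precursors, including [3H]dThd, into DNA, RNA and protein measured. An IC50 for each was obtained by regression on log concentration, and the three IC50s were averaged. Averages of two to four experiments.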
# L1210 [3] = test: Antiproliferative testing in vitro and its ability to inhibit the growth of L1210 murine leukemia cells determined at a concentration of 10 uM.; parameters: scale not given: the % may be the effect or the level left
# L1210 [4] = test: Antiproliferative testing in vitro and its ability to inhibit the growth of L1210 murine leukemia cells determined at a concentration of 100 uM.; assay type: functional, Mus musculus
# Outline: (§1)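 L1210 mouse leukemia cells grown in static suspension culture in Fischer's medium for 3 days with test compound. Growth rate was taken as the slope of semilog cell number versus time, expressed as control doubling time as percent of treated doubling time, i.e. treated growth relative to control.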
# L1210 [5] = test: Antiproliferative testing in vitro and its ability to inhibit the growth of L1210 murine leukemia cells determined at a concentration of 10 uM.; assay type: functional, Mus musculus; parameters: scale not given: the % may be the effect or the level left; outline: as §1
SMILES,IC50 [1] [µM],IC50 (Human alphaherpesvirus 1) [µM],IC50 (Human betaherpesvirus 5) [µM],IC50 (Homo sapiens) [µM],IC50 [2] [µM],Control (L1210 [3]) [%],"Growth rate, % of control (L1210 [4]) [%]",Control (L1210 [5]) [%]
Nc1ncnc2c1ccn2COCCO,> 100,> 100,> 100,> 100,> 320,,,
NC(=S)c1cn(COCCO)c2ncnc(N)c12,> 100,> 100,11,100,> 100,93,,
NNC(=O)c1cn(COCCO)c2ncnc(N)c12,> 100,> 100,> 100,> 100,,,92,
COC(=N)c1cn(COCCO)c2ncnc(N)c12,> 100,> 100,> 100,> 100,,,,108
NC(=NO)c1cn(COCCO)c2ncnc(N)c12,> 100,> 100,> 100,> 100,,,89,
N#Cc1cn(COCCO)c2ncnc(N)c12,> 320,> 320,> 100,> 100,> 100,,100,
N#Cc1cnc2n(COCCO)cnc(N)c1-2,> 100,> 100,> 320,> 320,,,,
NC(=O)c1cn(COCCO)c2ncnc(N)c12,> 100,> 100,> 320,> 320,> 100,,100,
CC(=O)OCCOCn1cc(C#N)c2c(N)ncnc21,> 100,> 100,> 100,> 100,,,,
Nc1nc2c(ncn2COCCO)c(=O)[nH]1 [ACYCLOVIR],> 100,3.9,,> 100,> 100,,,
Nc1nc2c(ncn2COC(CO)CO)c(=O)[nH]1 [GANCICLOVIR],> 100,2.3,7.9,> 100,1000,,,
